Results published in ChEMBL document CHEMBL3286371, “wALADin benzimidazoles differentially modulate the function of porphobilinogen synthase orthologs” (J Med Chem, 2014).
The source made the active and inactive calls. No cut-off for these calls is given here.

Tests used:
[1] = biological target: T1, Delta-aminolevulinic acid dehydratase (Escherichia coli (strain K12)) (UniProt P0ACB2); test: Inhibition of Escherichia coli recombinant PBGS using 5-ALA as substrate at 50 to 200 uM at pH 7 to 8.5 by buffer scan assay
T1 sequence (whole entry): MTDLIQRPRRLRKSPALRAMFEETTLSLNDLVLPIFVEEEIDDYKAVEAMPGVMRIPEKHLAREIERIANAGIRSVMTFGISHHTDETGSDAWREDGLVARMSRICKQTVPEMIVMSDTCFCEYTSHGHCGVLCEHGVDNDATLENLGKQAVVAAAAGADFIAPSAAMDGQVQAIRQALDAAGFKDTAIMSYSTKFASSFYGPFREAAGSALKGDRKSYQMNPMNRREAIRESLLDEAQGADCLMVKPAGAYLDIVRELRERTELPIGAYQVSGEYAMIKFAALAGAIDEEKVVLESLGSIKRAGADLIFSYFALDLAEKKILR

[2] = biological target: Delta-aminolevulinic acid dehydratase (Pseudomonas aeruginosa (strain ATCC 15692 / PAO1 / 1C / PRS 101 / LMG12228)) (UniProt Q59643); test: Activation of Pseudomonas aeruginosa PAO1 recombinant PBGS using 0.2 mM 5-ALA as substrate at 10 to 10000 uM at pH 7.5 by buffer scan assay in presence of 10 mM MgCl2
[3] = biological target: Delta-aminolevulinic acid dehydratase (Pseudomonas aeruginosa (strain ATCC 15692 / PAO1 / 1C / PRS 101 / LMG12228)) (UniProt Q59643); test: Binding affinity to Pseudomonas aeruginosa PAO1 recombinant PBGS at 100 to 500 uM by thermal shift assay
[4] = biological target: Delta-aminolevulinic acid dehydratase (Pseudomonas aeruginosa (strain ATCC 15692 / PAO1 / 1C / PRS 101 / LMG12228)) (UniProt Q59643); test: Stimulation of Pseudomonas aeruginosa PAO1 recombinant PBGS using 5 mM 5-ALA as substrate assessed as increase in Vmax at 50 to 200 uM at pH 8 by Michaelis-Menten plot analysis in presence of MgCl2
Outline: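 Mg2+ or substrate response curves recorded with and without wALADin1; VMAX, KM and Mg2+ affinity derived from the fits.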

[5] = biological target: Delta-aminolevulinic acid dehydratase (Pseudomonas aeruginosa (strain ATCC 15692 / PAO1 / 1C / PRS 101 / LMG12228)) (UniProt Q59643); test: Inhibition of Pseudomonas aeruginosa PAO1 recombinant PBGS assessed as inhibition of octamer-inducing effect of Mg2+ by nondenaturing PAGE analysis
Outline: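 PaPBGS (3 μg) preincubated 20 min at 37 °C in assay buffer with 1 mM Mg2+, 100 mM K+ and wALADin1, no 5-ALA. Run on 7.5% nondenaturing PAGE at 4 °C for 15–20 h. Coomassie for oligomer state; in-gel activity with 500 μM 5-ALA stained with Ehrlich's reagent.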

[6] = biological target: T1, Delta-aminolevulinic acid dehydratase (Escherichia coli (strain K12)); test: Stimulation of Escherichia coli recombinant PBGS assessed as reduction in Mg2+-induced conversion of dimer to octamer at 8 to 2000 uM by nondenaturing PAGE analysis
Outline: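 EcPBGS (3 μg) preincubated 20 min at 37 °C in BTP pH 8.1 buffer with varied Mg2+, Zn2+ and wALADin1. Run on 7.5% nondenaturing PAGE; Coomassie stain plus in-gel activity with 500 μM 5-ALA and Ehrlich's reagent.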

[7] = biological target: Delta-aminolevulinic acid dehydratase (Pseudomonas aeruginosa (strain ATCC 15692 / PAO1 / 1C / PRS 101 / LMG12228)) (UniProt Q59643); test: Stimulation of Pseudomonas aeruginosa PAO1 recombinant PBGS using 5-ALA as substrate at 10 to 1000 uM at pH 8 in presence of MgCl2 and KCl
[8] = biological target: Delta-aminolevulinic acid dehydratase (Pseudomonas aeruginosa (strain ATCC 15692 / PAO1 / 1C / PRS 101 / LMG12228)) (UniProt Q59643); test: Stimulation of Pseudomonas aeruginosa PAO1 recombinant PBGS using 5-ALA as substrate at 10 to 1000 uM at pH 8 in presence of 0.1 to 10000 uM MgCl2
[9] = biological target: Delta-aminolevulinic acid dehydratase (Yersinia enterocolitica W22703) (UniProt F4MUJ9); test: Stimulation of Yersinia enterocolitica recombinant PBGS expressed in Escherichia coli using 5-ALA as substrate at 10 to 1000 uM at pH 8 in presence of MgCl2 and KCl
[10] = biological target: Delta-aminolevulinic acid dehydratase (Yersinia enterocolitica W22703) (UniProt F4MUJ9); test: Stimulation of Yersinia enterocolitica recombinant PBGS expressed in Escherichia coli using 5-ALA as substrate relative to control
Outline: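 Y. enterocolitica PBGS, expressed in E. coli from pET3, at 150 nM subunit in 100 mM BTP-HCl pH 8.0 with 1 mM MgCl2, 5 mM DTT, 100 mM KCl and 0.2 mM 5-ALA, 10 min at 36 °C. Porphobilinogen read with Ehrlich's reagent. Activity normalized to 6.7% DMSO control as 100%. EC50 from variable-slope agonist fit.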

[11] = biological target: Delta-aminolevulinic acid dehydratase (Pseudomonas aeruginosa (strain ATCC 15692 / PAO1 / 1C / PRS 101 / LMG12228), UniProt Q59643); test: Stimulation of Pseudomonas aeruginosa PAO1 recombinant PBGS using 5-ALA as substrate
Outline: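 His-tagged PaPBGS at 150 nM subunit in 100 mM Tris-HCl pH 8.0 with 1 mM MgCl2, 100 mM KCl and 0.2 mM 5-ALA, 10 min at 36 °C, with turnover at most 30%. Porphobilinogen read with Ehrlich's reagent. Activity normalized to 6.7% DMSO control as 100%. EC50 from variable-slope agonist fit.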

[12] = Stimulation of Toxoplasma gondii recombinant PBGS using 5-ALA as substrate
Outline: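 T. gondii PBGS, expressed from pET-21b in BL21 E. coli and purified, at 250 nM subunit in 100 mM Tris-HCl pH 8.0 with 1 mM MgCl2, 5 mM DTT and 0.2 mM 5-ALA, 20 min at 36 °C. Porphobilinogen detected with Ehrlich's reagent. Activity normalized to 6.7% DMSO control. EC50 by variable-slope agonist fit.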

[13] = tested on: Toxoplasma gondii; test: Stimulation of Toxoplasma gondii recombinant PBGS using 5-ALA as substrate relative to control
Outline: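 Recombinant T. gondii PBGS (hemB in pET-21b, expressed in BL21 E. coli) at 250 nM subunit in 100 mM Tris-HCl pH 8.0, 1 mM MgCl2, 5 mM DTT, with 200 μM 5-ALA, 20 min at 36 °C. Porphobilinogen was read with Ehrlich's reagent, and turnover was kept at or below 30%.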

[14] = biological target: T2, Delta-aminolevulinic acid dehydratase (Wolbachia sp. subsp. Brugia malayi (strain TRS)) (UniProt Q5GSR3); conditions: 25 to 2500 uM
T2 sequence (whole entry): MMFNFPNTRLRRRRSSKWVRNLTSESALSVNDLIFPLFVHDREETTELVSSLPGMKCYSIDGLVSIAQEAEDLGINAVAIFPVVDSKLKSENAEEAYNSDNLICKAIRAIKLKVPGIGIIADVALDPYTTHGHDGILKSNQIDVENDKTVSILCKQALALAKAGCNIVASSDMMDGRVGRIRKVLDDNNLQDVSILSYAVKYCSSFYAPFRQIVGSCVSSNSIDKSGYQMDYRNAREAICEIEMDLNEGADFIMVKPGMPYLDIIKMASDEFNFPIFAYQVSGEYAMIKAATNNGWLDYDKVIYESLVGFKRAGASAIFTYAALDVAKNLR

[15] = biological target: T2, Delta-aminolevulinic acid dehydratase (Wolbachia sp. subsp. Brugia malayi (strain TRS)); conditions: 25 to 2500 uM; remark: listed apart in the source

Sequence of Delta-aminolevulinic acid dehydratase (Pseudomonas aeruginosa (strain ATCC 15692 / PAO1 / 1C / PRS 101 / LMG12228)) (Q59643 whole entry): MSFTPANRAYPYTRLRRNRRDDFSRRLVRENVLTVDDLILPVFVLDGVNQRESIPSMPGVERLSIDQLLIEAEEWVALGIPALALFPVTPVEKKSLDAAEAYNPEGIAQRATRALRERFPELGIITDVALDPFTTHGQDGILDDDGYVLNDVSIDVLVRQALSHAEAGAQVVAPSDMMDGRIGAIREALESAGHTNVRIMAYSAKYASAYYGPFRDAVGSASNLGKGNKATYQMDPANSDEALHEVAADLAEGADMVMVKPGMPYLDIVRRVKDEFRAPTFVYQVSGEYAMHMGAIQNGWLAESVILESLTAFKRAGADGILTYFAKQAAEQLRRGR
Sequence of Delta-aminolevulinic acid dehydratase (Yersinia enterocolitica W22703) (F4MUJ9 as listed by the source): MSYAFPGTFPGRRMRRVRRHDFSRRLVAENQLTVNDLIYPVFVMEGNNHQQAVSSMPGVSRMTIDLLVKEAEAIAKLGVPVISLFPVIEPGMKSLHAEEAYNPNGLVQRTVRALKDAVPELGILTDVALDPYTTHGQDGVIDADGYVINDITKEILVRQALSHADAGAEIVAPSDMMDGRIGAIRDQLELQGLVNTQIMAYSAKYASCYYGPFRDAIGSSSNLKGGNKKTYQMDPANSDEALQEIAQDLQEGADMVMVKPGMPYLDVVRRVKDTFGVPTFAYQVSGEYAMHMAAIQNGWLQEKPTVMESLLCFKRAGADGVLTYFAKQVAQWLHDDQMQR
Sequence of Delta-aminolevulinic acid dehydratase (Q59643 whole entry): as the sequence (Q59643 whole entry) above

O=C(O)c1ccc2c(c1)nc(CCNC(=O)c1cccs1)n2Cc1cccc(C(F)(F)F)c1
inhibition [1]: Active
Activity [2]: Active
Activity [3]: Active
Activity [4]: Active
inhibition [5]: Dose-dependent effect
Activity [6]: Active
Activity [7]: Active
Activity [8]: Active
Activity [9]: Active
Smax [10]: 152%
EC50 [11]: 69 µM
EC50 [12]: 95 µM
Smax [13]: 128%
inhibition [14]: Active
inhibition [15]: Active
